≈ marks a conversion by molar mass, not a printed value.
What was measured:
[1] = test system: Escherichia coli; assay: Tested in vitro against Escherichia coli Vogel. by gradient-plate test; assay type: functional
Summary of the method: (§1)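 Antibacterial testing in vitro by gradient-plate test. Read-out was the minimum inhibitory concentration, with values exceeding 25 reported as >25.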

[2] = test system: Plasmodium berghei; assay: Antimalarial activity as survivor numbers at day 60 for drug-sensitive Plasmodium berghei infected mice (Mus musculus) at 640 mg/kg subcutaneous dose over 72 hr; assay type: functional
Summary of the method: (§2)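 Mice infected with drug-sensitive P. berghei got one subcutaneous dose in sesame or peanut oil 72 h postinfection. Read-out is the number of mice alive at 60 days postinfection, termed "cured", without subinoculation to confirm parasitological cure. Groups of five per dose, or 10 where indicated.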

[3] = test system: Staphylococcus aureus; assay: In vitro antibacterial activity against […] U.C-76.; assay type: functional; summary of the method: as §1
[4] = test system: Plasmodium berghei; assay: In vivo antimalarial activity against drug-sensitive Plasmodium berghei in mice (Mus musculus) after 320 mg/kg subcutaneous dose for 72 hrs as survivors 60 days post infection
[5] = test system: Plasmodium berghei; assay: Antimalarial activity as change in MST against drug-sensitive Plasmodium berghei infected mice (Mus musculus) at 20 mg/kg subcutaneous dose after 72h; assay type: functional
[6] = test system: Plasmodium berghei; assay: Antimalarial activity as change in MST for drug-sensitive Plasmodium berghei infected mice (Mus musculus) at 80mg/kg subcutaneous dose over 72h; assay type: functional
[7] = test system: Shigella sonnei; assay: In vitro antibacterial activity against Shigella sonnei C-10.; assay type: functional; summary of the method: as §1
[8] = test system: Plasmodium berghei; assay: Antimalarial activity as change in MST for drug-sensitive Plasmodium berghei infected mice (Mus musculus) at 40 mg/kg subcutaneous dose over 72hr; assay type: functional
[9] = test system: Plasmodium berghei; assay: Antimalarial activity as change in MST against drug-sensitive Plasmodium berghei infected mice (Mus musculus) at 160 mg/kg subcutaneous dose after 72h; assay type: functional
[10] = test system: Staphylococcus aureus; assay: In vitro antibacterial activity against […] S 18713.; assay type: functional; summary of the method: as §1
[11] = test system: Pseudomonas aeruginosa; assay: Compound was tested in vitro against Pseudomonas aeruginosa 28. by gradient-plate test.; assay type: functional; summary of the method: as §1
[12] = test system: Enterococcus faecalis; assay: In vitro antibacterial activity against Streptococcus faecalis MGH-2.; assay type: functional; summary of the method: as §1
[13] = test system: Mycobacterium tuberculosis; assay: In vitro antibacterial activity against Mycobacterium tuberculosis H37Rv.; assay type: functional
Summary of the method: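 Mycobacterium tuberculosis tested in vitro by gradient-plate test; minimum inhibitory concentration reported.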

[14] = test system: Plasmodium berghei; assay: Antimalarial activity as change in MST for drug-sensitive Plasmodium berghei infected mice (Mus musculus) at 640 mg/kg subcutaneous dose over 72 hr; assay type: functional
[15] = test system: Plasmodium berghei; assay: Antimalarial activity as change in MST for drug-sensitive Plasmodium berghei infected mice (Mus musculus) after 72 hrs at 320 mg/kg subcutaneous dose; assay type: functional
[16] = test system: Pseudomonas aeruginosa; assay: In vitro against Pseudomonas aeruginosa 28. by gradient-plate test; assay type: functional; summary of the method: as §1
[17] = test system: Plasmodium berghei; assay: Antimalarial activity as survivor number at day 60 for drug-sensitive Plasmodium berghei infected mice (Mus musculus) at 640 mg/kg subcutaneous dose over 72 hr; assay type: functional; summary of the method: as §2
[18] = test system: Escherichia coli; assay: Compound was tested in vitro against Escherichia coli Vogel. by gradient-plate test.; assay type: functional; summary of the method: as §1
[19] = test system: Plasmodium berghei; assay: Antimalarial activity as change in MST against drug-sensitive Plasmodium berghei infected mice (Mus musculus) at 320 mg/kg subcutaneous dose after 72 hr; assay type: functional
[20] = test system: Plasmodium berghei; assay: Antimalarial activity as change in MST for drug-sensitive Plasmodium berghei infected mice (Mus musculus) at 40 mg/kg subcutaneous dose over 72 hr; assay type: functional
[21] = test system: Enterococcus faecalis; assay: Compound was tested in vitro against Streptococcus faecalis MGH-2. by gradient-plate test.; assay type: functional; summary of the method: as §1
[22] = test system: Plasmodium berghei; assay: Antimalarial activity as change in MST for drug-sensitive Plasmodium berghei infected mice (Mus musculus) at 80 mg/kg subcutaneous dose over 72 hr; assay type: functional
[23] = test system: Plasmodium berghei; assay: Antimalarial activity as toxic deaths 2-5 days post infection for drug-sensitive Plasmodium berghei infected mice (Mus musculus) at 640 mg/kg subcutaneous dose over 72 hr; assay type: functional
Summary of the method: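 P. berghei (drug-sensitive) infected mice dosed once subcutaneously 72 h postinfection, compound in sesame or peanut oil. Read-out is the count of deaths on days 2–5 after infection, attributed to drug toxicity. Five animals per dose level, or 10 where indicated.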

[24] = test system: Staphylococcus aureus; assay: Compound was tested in vitro against […] S 18713 by gradient-plate test.; assay type: functional; summary of the method: as §1
[25] = test system: Staphylococcus aureus; assay: Compound was tested in vitro against […] U.C-76. by gradient-plate test.; assay type: functional; summary of the method: as §1
[26] = test system: Plasmodium berghei; assay: Antimalarial activity as change in MST against drug-sensitive Plasmodium berghei infected mice (Mus musculus) at 160 mg/kg subcutaneous dose after 72 hr; assay type: functional

Row | Structure (SMILES) | MIC [1] [µg/mL] | MIC [3] [µg/mL] | Delta MST [5] [days] | Delta MST [6] [days] | MIC [7] [µg/mL] | Delta MST [8] [days] | Delta MST [9] [days] | MIC [10] [µg/mL] | MIC [12] [µg/mL] | MIC [13] [µg/mL] | Delta MST [14] [days] | MIC [16] [µg/mL] | Delta MST [19] [days] | also measured
1 | Nc1nc(N)c2cc(S(=O)(=O)N3CCCC3)ccc2n1 | 10 (≈ 34.1 µM) | < 0.25 | 0.5 | 6.9 | > 25 | 5 | 8.7 | 2 (≈ 6.82 µM) | < 0.25 | 10 (≈ 34.1 µM) |  |  |  | survivors at day 60 [2]: 10; survivors at day 60 [4]: 5; MIC [11]: > 25 µg/mL
2 | Nc1nc(N)c2cc(S(=O)(=O)N3CCSCC3)ccc2n1 | 2 (≈ 6.15 µM) | < 0.25 | 1.7 | 3.5 | 2 (≈ 6.15 µM) | 2.5 | 8.3 | < 0.25 | < 0.25 | > 25 | 12.6 | > 25 |  | Delta MST [15]: 9.6 days
3 | CN(C)S(=O)(=O)c1ccc2nc(N)nc(N)c2c1Cl |  | 15 (≈ 49.7 µM) | 7.5 | 12.2 | 5 (≈ 16.6 µM) | 10.3 | 17 | > 25 | < 0.25 | > 25 |  | > 25 |  | survivors at day 60 [17]: 1; Delta MST [15]: 23.9 days; MIC [18]: 5 µg/mL (≈ 16.6 µM)
4 | Nc1nc(N)c2cc(S(=O)(=O)Nc3ccc(Cl)cc3)ccc2n1 |  |  | 0.5 | 4.9 |  | 0.7 | 9.3 |  |  |  | 13.9 |  | 14.7 | 
5 | Nc1nc(N)c2cc(S(=O)(=O)N3CCCCC3)ccc2n1 |  | < 0.25 | 1.1 | 4.7 | 0.5 (≈ 1.63 µM) |  | 10.2 | < 0.25 | < 0.25 | 10 (≈ 32.5 µM) |  | > 25 | 12.9 | survivors at day 60 [2]: 5; Delta MST [20]: 4.4 days; MIC [18]: < 0.25 µg/mL
6 | Nc1nc(N)c2cc(S(=O)(=O)Nc3ccc(Cl)c(Cl)c3)ccc2n1 | > 25 | 2.5 (≈ 6.51 µM) | 0.3 | 8.1 | > 25 | 3.1 | 10.1 | > 25 |  | > 25 |  | > 25 | 9.9 | survivors at day 60 [2]: 5; MIC [21]: > 25 µg/mL
7 | Nc1nc(N)c2cc(S(=O)(=O)Nc3ccc4ccccc4c3)ccc2n1 | > 25 | > 25 | 0.3 |  | > 25 |  | 1.1 | > 25 | 5 (≈ 13.7 µM) |  | 5.3 | > 25 | 1.5 | Delta MST [20]: 0.3 days; Delta MST [22]: 0.5 days
8 | Cc1c(S(=O)(=O)N(C)C)ccc2nc(N)nc(N)c12 | < 0.25 | 2 (≈ 7.11 µM) |  |  | 1.5 (≈ 5.33 µM) |  |  | 2.5 (≈ 8.89 µM) | < 0.25 | > 25 |  | > 25 |  | toxic deaths [23]: 5; Delta MST [20]: 1.1 days
9 | CN(c1cccc(Cl)c1)S(=O)(=O)c1ccc2nc(N)nc(N)c2c1 | > 25 | > 25 | 0.3 | 0.5 | > 25 | 0.3 | 4.5 | > 25 | > 25 | > 25 | 11.9 |  | 6.9 | MIC [11]: > 25 µg/mL
10 | CN(c1ccccc1)S(=O)(=O)c1ccc2nc(N)nc(N)c2c1 | > 25 | > 25 | 0.5 | 3.1 | > 25 |  | 8.3 | > 25 | > 25 | > 25 | 13.9 | > 25 | 11.5 | Delta MST [20]: 0.5 days
11 | CCOC(=O)N1CCN(S(=O)(=O)c2ccc3nc(N)nc(N)c3c2)CC1 | > 25 | 2 (≈ 5.26 µM) | 0.1 | 0.5 | > 25 | 0.2 | 4.1 | > 25 | 2 (≈ 5.26 µM) | > 25 |  | > 25 | 4.7 | survivors at day 60 [2]: 4
12 | CCN(CC)CCN(C)S(=O)(=O)c1ccc2nc(N)nc(N)c2c1 |  | > 25 |  |  | > 25 | 0.1 | 0.3 | > 25 | 20 (≈ 56.7 µM) | > 25 | 0.3 | > 25 |  | MIC [18]: > 25 µg/mL
13 | CN1CCN(S(=O)(=O)c2ccc3nc(N)nc(N)c3c2)CC1 | > 25 |  | 0.3 | 1.5 | > 25 | 1 | 4.4 |  | 2 (≈ 6.2 µM) | > 25 | 11.8 |  |  | MIC [24]: > 25 µg/mL; Delta MST [15]: 8.9 days; MIC [25]: 2 µg/mL (≈ 6.2 µM); MIC [11]: > 25 µg/mL
14 | CCCN(CCC)S(=O)(=O)c1ccc2nc(N)nc(N)c2c1 |  |  |  |  |  | 0.3 |  |  |  |  | 1.3 |  |  | Delta MST [26]: 0.4 days
15 | CC(C)N(C)S(=O)(=O)c1ccc2nc(N)nc(N)c2c1 |  |  | 0.5 |  |  | 0.7 | 7.3 |  |  |  |  |  | 6.9 | Delta MST [22]: 4 days
16 | CN(Cc1ccc(Cl)c(Cl)c1)S(=O)(=O)c1ccc2nc(N)nc(N)c2c1 | > 25 | > 25 | 0.3 | 0.5 | > 25 |  | 0.5 | > 25 | > 25 | > 25 | 9.5 | > 25 | 4.1 | Delta MST [20]: 0.3 days
17 | Nc1nc(N)c2cc(S(=O)(=O)N3CCCCC3Cc3ccccc3)ccc2n1 (stereo not drawn) | > 25 | 2 (≈ 5.03 µM) |  |  | > 25 | 0.3 | 0.3 | > 25 | < 0.25 | > 25 | 0.5 | > 25 |  | 
18 | Nc1nc(N)c2cc(S(=O)(=O)N(CCO)CCO)ccc2n1 |  |  | 0.3 | 0.5 |  |  | 1.3 |  |  |  | 8.1 |  | 4.1 | Delta MST [20]: 0.3 days
19 | Nc1nc(N)c2cc(S(=O)(=O)Nc3cccc(Br)c3)ccc2n1 | > 25 | > 25 | 0.3 | 0.5 | > 25 | 0.3 | 0.5 | > 25 | > 25 | > 25 | 4.1 | > 25 | 1.7 | 
20 | Nc1nc(N)c2cc(S(=O)(=O)N3CCC(N4CCCCC4)CC3)ccc2n1 | > 25 | > 25 |  | 0.5 | > 25 | 0.3 | 0.7 | > 25 | > 25 | > 25 | 3.9 | > 25 | 2.1 | 
21 | CCN(CC)S(=O)(=O)c1ccc2nc(N)nc(N)c2c1Cl | > 25 | 10 (≈ 30.3 µM) |  | 4.3 | > 25 | 2.3 |  | > 25 | < 0.25 | > 25 |  | > 25 | 18.9 | toxic deaths [23]: 5; Delta MST [26]: 14.9 days

From ChEMBL document CHEMBL1122803, “Folate antagonists. 22. Antimalarial and antibacterial effects of 2,4-diamino-6-quinazolinesulfonamides” (1984)
